Source: PubChem
Sampled rows, rich in hits. Any-hit rate of the full collection: about 1.8%.
MC4R antag cAMP – MC4R antagonists of cAMP signaling, primary screen, cell-based, TR-FRET, antagonist arm of biased-ligand search | Melanocortin receptor 4 (Homo sapiens), P32245 | MC4R-expressing cells, MTII-stimulated cAMP, LANCE TR-FRET | inhibition, % at 6.5 µM | actives 0.48% (n = 360,000) | AID 540295, 2011;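 active means inhibition above its plate's cutoff, the mean of tested wells on that plate plus 3 SD, cut at about 29% in these data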;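 further: 0% = Melanotan II alone and 100% = Melanotan II plus saturating MCL0020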
Target sequence (P32245 whole entry, looked up): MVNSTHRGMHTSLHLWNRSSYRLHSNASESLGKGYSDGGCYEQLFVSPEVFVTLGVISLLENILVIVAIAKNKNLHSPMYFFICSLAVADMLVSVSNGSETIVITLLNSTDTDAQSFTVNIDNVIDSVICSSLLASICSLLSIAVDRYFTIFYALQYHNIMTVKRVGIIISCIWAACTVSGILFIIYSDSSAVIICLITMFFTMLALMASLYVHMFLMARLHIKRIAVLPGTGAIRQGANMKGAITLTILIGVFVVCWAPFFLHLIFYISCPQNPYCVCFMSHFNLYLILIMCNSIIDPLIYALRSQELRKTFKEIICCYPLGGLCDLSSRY
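Assay system: U2OS cells stably expressing human melanocortin 4 receptor (MC4R) / Dosing: 6.5 µM / Timing: compound 30 min, challenge 1 h, detection 1 h / Measured by: Eu-cAMP/anti-cAMP TR-FRET, emission 671 nm / Replicates: singlicate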
MC4R barr agon – MC4R agonists recruiting beta-arrestin, primary screen, cell-based, luminescence, agonist arm of biased-ligand search; Melanocortin receptor 4 (Homo sapiens), P32245; U2OS MC4R beta-arrestin complementation; percent of melanotan II response, DMSO zero; activation, % at 8.9 µM; actives 0.98% (n = 360,000); AID 540308, 2011;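 active means activation above a per-plate cutoff, the mean activation of sample wells on that plate plus 3 SD, cut at about 8% in these data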
NTR1 ag – agonists of human NTR1, primary screen, imaging, U2OS cells, beta-arrestin-GFP, high content; NTR1-U2OS beta-arrestin-GFP spot imaging, agonist mode; activation, % at 20 µM; actives 0.17% (n = 330,000); AID 493036, 2011;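 active means activation at or above 40% of the spot to cytoplasm intensity ratio, with at least 20 cells analyzed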;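 further: 0% = DMSO without peptide and 100% = 100 nM NTR1 peptide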
AI-2 QS modul – Vibrio harveyi AI-2 quorum sensing modulators, primary screen, JMH597 strain, luminescence/OD600 ratio | Vibrio harveyi JMH597 AI-2 luminescence/OD600 ratio, 9 h; hits give low values; strain lacks LuxN and CqsS sensors; 0 = neutral-control median | activity change, % at 7.5 µM | actives 0.4% (n = 300,000); in the data active means activity change below about -75%, passing the limit was not always enough;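 further: luminescence divided by OD600 gain over 9 h not by final OD600 alone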
* hit, by the source's call; · = no result given.

SMILES	MC4R antag cAMP	MC4R barr agon	NTR1 ag	AI-2 QS modul
COc1ccc2nc(NC(C)=O)sc2c1	-4	0	-3	5
CN1CCN(CC(=O)N2CCn3c4c(c5cc(C6CCCCC6)ccc53)CCCC42)CC1 (stereo not given)	-5	27*	0	10
O=C(Nc1ccc(Br)c(C(F)(F)F)c1)c1ccc(C(F)(F)F)cc1	17	8.5*	16	40
Cc1cc(NC(=O)CSc2nc(C(C)C)nc3sc4c(c23)CCCC4)no1	14	8.5*	0	18
Cc1ccccc1NC(=O)N1CCC(NC(=O)C2CCCCC2)CC1	12	0	7	2
Cc1ccc2oc(-c3ccc(C)c(NC(=S)NC(=O)c4cccs4)c3)nc2c1	6	4	-1	22
CS(=O)(=O)c1nc(-c2cccs2)cc(C(F)(F)F)n1	·	·	7	-89*
Fc1ccc(CSc2nnc(-c3ccncc3)o2)cc1	13	0	1	-78*
Cc1cc(-n2c(SCC(=O)Nc3ccc(F)c(F)c3)nc3n[nH]c(C)c3c2=N)ccc1Cl	10	5	4	38
O=C(O)c1ccc(N/N=C/c2ccc(F)c(F)c2)cc1	9	-1	1	-94*
O=C(Cc1ccc(Cl)cc1)Nc1ccccc1N1CCN(C(=O)c2ccccc2)CC1	4	-3	19	-2
CCOC(=O)CCc1c(C)c2ccc(OCc3ccc([N+](=O)[O-])cc3)cc2oc1=O	11	13*	0	7
COc1ccc(NS(=O)(=O)c2cccc(NC(=O)COc3ccc(OC)cc3)c2)cc1	2	1	0	-83*
O=C(CCN1C(=O)NC2(CCCC2)C1=O)Nc1ccc(-c2nc3ccccc3s2)cc1	14	2	24	·
COc1ccc(CC(C(=O)Nc2ccc(OC)cc2)c2nn[nH]n2)cc1 (stereo not given)	0	-1	-1	8
O=C(Nc1ccc(S(=O)(=O)N2CCOCC2)cc1)c1cc(-c2cc(Cl)ccc2O)n[nH]1	-13	9.1*	34	9
COc1ccc(Cl)cc1NC(=O)CC(=O)Nc1cc(Cl)ccc1OC	3	4	-1	15
c1ccc(C2OCC3(CO2)COC(c2ccccc2)OC3)cc1 (stereo not given)	5	-1	0	8
CC1=N/C(=C\c2ccc(OC(C)C)cc2)C(=O)N1c1ccc(C(=O)O)cc1	-2	4	1	-83*
CCOC(=O)C(C#N)(Cc1ccc2ccccc2n1)Cc1ccc2ccccc2n1	1	0	·	·
Cc1cc(NC(=O)CSc2nc(-c3cccnc3)ccc2C#N)no1	11	0	-1	14
CCCCC(=O)/C=C/n1c(=S)oc2ccccc21	8	0	2	-90*
CC(Oc1ccc(Br)cc1)C(=O)NNC(=O)CCN1CCN(c2ccccc2)CC1 (stereo not given)	0	1	0	-92*
CCCCCc1ccc(OCCOCCn2c[n+](C)c3ccccc32)c(CCCCC)c1	-8	17*	·	40
N#Cc1nc(-c2ccccc2F)oc1NCc1cccc2c1OCO2	0	4	2	-87*
SMILES	MC4R antag cAMP	MC4R barr agon	NTR1 ag	AI-2 QS modul
COc1ccc(C(=O)/C=C2\C(=O)Nc3ccc(Br)cc32)cc1	-2	0	·	·
CC1CCN(S(=O)(=O)c2ccc(NC(=O)Cn3nnc(-c4ccccc4)n3)cc2)CC1	-4	37*	17	20
CC(=O)Nc1ccc(-c2ccnc3c2CC(C(=O)Nc2cccc(OC(F)(F)F)c2)O3)cc1 (stereo not given)	3	2	·	·
N=c1oc2ccc(Br)cc2cc1C(=O)NC1CCCCCC1	17	-1	2	23
CS(=O)(=O)c1ccc(C(=O)OC2CCOC2=O)cc1[N+](=O)[O-] (stereo not given)	32*	-3	1	19
O=C(Nc1cc(S(=O)(=O)N2CCOCC2)ccc1N1CCOCC1)c1cn2ccccc2n1	4	2	1	14
CCCCCCOC(=O)CCc1c(C)nc(N)[nH]c1=O	-5	-2	-2	39
O=S(=O)(c1cccc(Cl)c1)N1CN(CC2CCCO2)c2nc3ccccc3nc21 (stereo not given)	-3	-1	-1	18
COc1ccc(NC(=O)c2ccccc2-c2ccc(C(F)(F)F)cc2)cc1S(=O)(=O)N1CCOCC1	1	-1	4	9
CCOC(=O)c1cnc2ccc(OCC)cc2c1NCc1cccnc1	25	2	5	40
Cc1sc2nc(C)n(/N=C/c3ccc(O)cc3O)c(=O)c2c1C	-10	0	4	22
CCCn1c(CCNc2nc(-c3cccc(Br)c3)cs2)nc2ccccc21	9	8.4*	·	·
Cc1c(Cl)c([N+](=O)[O-])nn1CC(=O)N1CCCc2ccccc21	0	-3	-1	8
Cc1ccc(CNc2ccc(N3CCN(C)CC3=O)cc2)cc1	0	0	-2	·
CCCOc1ccc(NC(=O)CCC(=O)NC(C)c2ccccc2)cc1 (stereo not given)	2	0	1	6
CCCN1C(=O)/C(=C/c2c(N3CCNC(=O)C3CC(=O)OCC)nc3c(C)cccn3c2=O)SC1=S (stereo not given)	29*	0	0	9
COc1cccc(COC(=O)c2cc(=O)[nH]c3ccc(S(=O)(=O)N4CCOCC4)cc23)c1OC	-2	0	0	-1
CCOC(=O)c1c(C)n(OCc2ccccc2)c2ccc3nonc3c12	1	8.8*	6	21
Cc1cc(C)c2sc(NC(=O)c3ccc([N+](=O)[O-])o3)nc2c1	5	-2	5	-86*
Cc1ccc(S(=O)(=O)NCC(=O)OCC(=O)N2N=C(c3ccc(Cl)cc3)CC2c2ccco2)cc1C (stereo not given)	18	9.2*	0	3
Cc1cc(C)c2nc(N(CCCN(C)C)C(=O)c3ccc4c(c3)OCCO4)sc2c1	0	8.4*	4	-17
C#CCOCCOCCOCCNc1nc(N2CCN(C(=O)CCCCCCCCCCNC(=O)[C@H](CCCCN)n3cc(C[C@@H](C)CC)nn3)CC2)nc(N2CCN(C(=O)CCCCCCCCCCNC(=O)[C@@H]([C@H](C)O)n3cc(C)nn3)CC2)n1	44*	-1	4	·
C=CCC(C#N)(c1ccc(OC)c(OC)c1)c1cnccn1 (stereo not given)	-2	-1	-1	24
CCCOc1ccc(C(=O)NNC(=S)NC(=O)c2ccccc2)cc1	3	-5	9	-213*
C=CCn1c(=O)c2ccc(C(=O)NCc3ccccc3)cc2n(Cc2cccc(Cl)c2)c1=O	-30	9.5*	1	13
SMILES	MC4R antag cAMP	MC4R barr agon	NTR1 ag	AI-2 QS modul
Cc1ccc(NC(=O)CN(C)CC(=O)N(CC(C)C)c2c(N)n(CC(C)C)c(=O)[nH]c2=O)c(C)c1	-2	0	2	·
Cc1cccc(N2CCN(S(=O)(=O)c3ccc(-c4ccc(=O)[nH]n4)o3)CC2)c1C	16	8.3*	0	-3
CCOc1cc(CNCc2ccccc2)ccc1OCc1ccc(Cl)cc1	-6	8	8	25
OCCc1ccc(O)cc1	1	0	-1	·
COc1cc(/C=C2\CCC/C(=C\c3ccc(O)c(OC)c3)C2=O)ccc1O	13	30*	56*	-9
C=CCn1c(=O)c2ccc(C(=O)NCc3ccccc3)cc2n(Cc2ccc(Cl)cc2)c1=O	16	0	8	-7
Cc1cc(-n2c(SCC(=O)Nc3ccc(Br)cc3)nc3n[nH]c(C)c3c2=N)ccc1Cl	16	19*	8	27
